Assays:
[1] = Half-life was determined; format: ADME; settings: human
Procedure, shortened: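 Deformylated intermediate cyclizes to diketopiperazine, releasing FdU. Followed by C18 HPLC at 214 nm after PDF treatment in 20 mM sodium phosphate pH 7.4. First-order fit of ln(A0/A) versus time; half-life taken from the fit.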

Escherichia coli [2] = experiment: The compound was tested for its antibacterial activity against Escherichia coli BL21(DE3) cells in luria broth; format: functional, organism-based
Escherichia coli [3] = experiment: The compound was tested for activation by purified Escherichia coli PDF in vitro by measuring deformylation at pH 7.4; format: functional
Procedure, shortened: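 Purified E. coli PDF added to prodrug (~1 mM) in 20 mM sodium phosphate pH 7.4. Aliquots taken over time and quenched with equal volume 100 mM TFA. Analysed by C18 HPLC at 214 nm; kcat/KM derived from deformylation to intermediate.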

[4] = system: Staphylococcus epidermidis; experiment: The compound was tested for its antibacterial activity against Staphylococcus epidermidis.; format: functional, organism-based
Escherichia coli [5] = experiment: Compound was tested for its antibacterial activity against Escherichia coli BL21(DE3) cells in luria broth; format: functional, organism-based
[6] = system: Staphylococcus epidermidis; experiment: Compound was tested for its antibacterial activity against Staphylococcus epidermidis; format: functional, organism-based

Row | half-life [1] | IC50 (Escherichia coli [2]) | IC50 [4] | IC50 (Escherichia coli [5]) | IC50 [6] | SMILES | k cat/Km (Escherichia coli [3])
1 | 15.2 min | > 100 µM |  |  |  | CSCC[C@H](NC=O)C(=O)N1CCC[C@@H]1C(=O)OCC1OC(n2cc(F)c(=O)[nH]c2=O)CC1O (some centres not stated) | 
2 | 2.07 min | > 100 µM |  |  |  | CSCC[C@H](NC=O)C(=O)N(C)[C@@H](CC(C)C)C(=O)OCC1OC(n2cc(F)c(=O)[nH]c2=O)CC1O (some centres not stated) | 1650 M⁻¹ s⁻¹
3 | 4.68 min | > 100 µM |  |  |  | CSCC[C@H](NC=O)C(=O)N1CCC[C@H]1C(=O)OCC1OC(n2cc(F)c(=O)[nH]c2=O)CC1O (some centres not stated) | 
4 | 51.1 min |  | 50 µM | > 100 µM | ~50 µM | CSCC[C@H](NC=O)C(=O)NC(C)(C)C(=O)OCC1OC(n2cc(F)c(=O)[nH]c2=O)CC1O (some centres not stated) | 28900 M⁻¹ s⁻¹
